The record followed here is ChEMBL document CHEMBL1135999, “Discovery of N-isoxazolyl biphenylsulfonamides as potent dual angiotensin II and endothelin A receptor antagonists” (J Med Chem, 2002).

The source made the active and inactive calls. No cut-off for these calls is given here.

One data set concerns the target T1, Endothelin-1 receptor (Homo sapiens, UniProt P25101).
T1 sequence (P25101 whole entry): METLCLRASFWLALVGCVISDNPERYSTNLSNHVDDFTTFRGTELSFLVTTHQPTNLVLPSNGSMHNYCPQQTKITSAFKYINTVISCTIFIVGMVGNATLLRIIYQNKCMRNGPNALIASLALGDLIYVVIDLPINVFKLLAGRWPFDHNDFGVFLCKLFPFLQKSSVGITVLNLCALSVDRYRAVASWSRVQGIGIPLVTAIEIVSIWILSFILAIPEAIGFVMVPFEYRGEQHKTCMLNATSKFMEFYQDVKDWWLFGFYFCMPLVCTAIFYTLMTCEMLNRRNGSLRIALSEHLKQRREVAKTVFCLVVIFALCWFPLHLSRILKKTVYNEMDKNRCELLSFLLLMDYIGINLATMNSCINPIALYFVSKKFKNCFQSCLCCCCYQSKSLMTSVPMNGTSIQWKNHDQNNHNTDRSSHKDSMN
In words: Compound was evaluated for its binding affinity towards human Endothelin A receptor. In a few lines:
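CHO-K1 cells expressing human ETA receptor, seeded 1.8×10^4 cells/well 24 h before assay. Binding run in 50 mM Tris pH 7.4 with 1% BSA and 2 µM phosphoramidon, using 0.25 nM [125I]-ET-1 and competing drug. Nonspecific binding defined with 500 nM ET-1. Incubated 4 h at 4 °C with shaking, washed, cells dissolved in 0.5 N NaOH, gamma-counted.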

Data set [1] deals with T2, Type-1 angiotensin II receptor B (Rattus norvegicus, UniProt P29089).
T2 sequence (P29089 whole entry): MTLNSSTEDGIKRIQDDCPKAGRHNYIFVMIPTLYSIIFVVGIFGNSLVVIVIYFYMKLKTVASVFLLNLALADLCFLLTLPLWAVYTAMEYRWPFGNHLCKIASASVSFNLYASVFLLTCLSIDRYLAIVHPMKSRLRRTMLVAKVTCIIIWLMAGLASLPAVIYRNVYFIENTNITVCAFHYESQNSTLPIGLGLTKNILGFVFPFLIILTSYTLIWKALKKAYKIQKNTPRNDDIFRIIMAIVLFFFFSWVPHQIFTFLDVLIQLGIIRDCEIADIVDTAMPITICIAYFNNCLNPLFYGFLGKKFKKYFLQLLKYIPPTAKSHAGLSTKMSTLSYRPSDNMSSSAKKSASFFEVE
In words: Compound was evaluated for its binding affinity towards rat Angiotensin II receptor, type 1. In a few lines:
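Rat aortic smooth muscle cells grown 48 h to 90% confluency in HEPES-buffered DMEM with 10% FCS. Assayed in DMEM with 0.1% BSA and 0.01% sodium azide, using 0.2 nM [125I]-Sar-Ile-angiotensin II and increasing compound. Nonspecific binding defined with 10 µM Ang II. Incubated 2 h at room temperature with shaking, washed with cold PBS, lysed in 1% Triton X-100, gamma-counted. IC50 obtained by curve fitting.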

Data set [2] relates to Rattus norvegicus. In words: Compound was tested for its activity in Ang II pressor test following intravenous administration; NE = No effect. The data set is classed as functional, organism-based.
Data set [3] relates to Rattus norvegicus. In words: Compound was tested for its activity in bET-1 pressor test following intravenous administration. Format: functional.
Data set [4] has as its system Rattus norvegicus. In words: Compound was tested for its activity in bET-1 pressor test following oral administration. Format: functional. Put shortly:
(§1)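 Conscious normotensive rats challenged iv with big ET-1 (1.0 nmol/kg). A control response was obtained after vehicle. Compound was then given orally, and bET-1 was re-injected iv at 15, 105 and 195 min after dosing. Mean blood pressure followed up to 3 h, with area over curve used as read-out; n = 4 per dose.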

For data set [5], the system named is Rattus norvegicus. In words: Compound was tested for its activity in Ang II pressor test following oral administration; NE = No effect. The data set is classed as functional, organism-based. In a few lines:
(§2)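 Conscious normotensive rats carrying carotid artery and jugular vein catheters. […] Compound was given by oral gavage, and rats were rechallenged with Ang II at intervals up to 240 min. Percent inhibition taken from the maximum blood pressure rise before versus after drug; n = 4 per dose.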

Data set [6] concerns the target T3, Type-1 angiotensin II receptor (Homo sapiens, UniProt P30556).
T3 sequence (P30556 whole entry): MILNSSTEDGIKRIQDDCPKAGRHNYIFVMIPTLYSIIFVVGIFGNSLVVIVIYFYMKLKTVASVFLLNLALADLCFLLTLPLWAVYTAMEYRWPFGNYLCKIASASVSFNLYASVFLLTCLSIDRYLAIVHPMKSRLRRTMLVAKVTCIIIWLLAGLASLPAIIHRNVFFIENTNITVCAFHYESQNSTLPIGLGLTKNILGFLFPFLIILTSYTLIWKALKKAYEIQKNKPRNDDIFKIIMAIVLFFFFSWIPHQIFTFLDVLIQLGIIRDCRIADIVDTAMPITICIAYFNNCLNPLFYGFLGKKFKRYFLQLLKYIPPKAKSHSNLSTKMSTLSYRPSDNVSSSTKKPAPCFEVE
In words: Compound was evaluated for inhibitory activity against human Angiotensin II receptor, type 1. In a few lines:
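Human recombinant AT1 receptor membranes in 50 mM Tris-HCl pH 7.4 with 10 mM MgCl2, 1 mM EDTA and 0.1% BSA. Incubated with 0.2 nM [125I]-Sar-Ile-angiotensin II and increasing compound concentrations, 60 min at 37 °C. Nonspecific binding defined with 10 µM angiotensin II. Bound and free label separated, then gamma-counted.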

Data set [7] is described as follows: Pharmacokinetic parameter MRT value was determined in rat at a dose of 10(umol/kg) following intravenous administration (mean+/-SD). Conditions: in vivo. Format: ADME, organism-based. Put shortly:
(§3)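 Male rats dosed at 10 µmol/kg, iv or po (n = 6 per route). Plasma exposure followed to give AUC0-∞, clearance, Vss, t1/2 and MRT (iv), and Cmax, Tmax, t1/2, MRT, AUC and oral bioavailability (po). Values reported as mean ± SD.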

Data set [8] in a line: Pharmacokinetic parameter Plasma clearance determined after intravenous administration at a dose of 10 (umol/kg) (mean+/-SD). The data set is classed as ADME, organism-based. Put shortly: as §3
Data set [9] can be described thus: Pharmacokinetic parameter Volume of distribution was determined in rat following i.v. administration of a dose of 10 (umol/kg) (mean+/-SD). Format: ADME, organism-based. Conditions: in vivo, iv, read-out: Vss. In a few lines: as §3
A short description of data set [10]: Pharmacokinetic parameter MRT value determined in rat at a dose of 10(umol/kg) following peroral administration (mean+/-SD). Format: ADME, organism-based. Conditions: in vivo, po. Put shortly: as §3
Data set [11] relates to Rattus norvegicus. In words: (§4) Compound was tested for its activity in Ang II pressor test following intravenous administration. The data set is classed as ADME, organism-based.
Data set [12] is described as follows: A dose of 10 (umol/kg) was administered pre orally to rat and plasma concentration was reported (mean+/-SD). The data set is classed as ADME, organism-based. Also noted: dose 10 umol/kg, route oral. The following applies: po. Put shortly: as §3
The nature of data set [13]: half life was determined in rat at a dose of 10 (umol/kg) following peroral administration (mean+/-SD). Format: ADME, organism-based. Conditions: in vivo, po. In a few lines:
as §3

The nature of data set [14]: Pharmacokinetic parameter Area under curve reported following intravenous administration at a dose of 10 (umol/kg) (mean+/-SD). Format: ADME. In a few lines: as §3
Data set [15] is described as follows: half life was determined in rat at a dose of 10 (umol/kg) following intravenous administration (mean+/-SD). The data set is classed as ADME, organism-based. The following applies: in vivo. In a few lines:
as §3

Data set [16] is described as follows: Pharmacokinetic parameter Area under curve reported following peroral administration at a dose of 10 (umol/kg) (mean+/-SD). Format: ADME. Conditions: po. In a few lines:
as §3

Data set [17] in a line: A dose of 10(umol/kg) was administered orally to rat and % bioavailability was determined. The data set is classed as ADME, organism-based. Conditions: in vivo, po, read-out: Bioavailabiility. Put shortly: as §3
The test system of data set [18] is Rattus norvegicus. In words: Compound was tested for its activity in Ang II pressor test following oral administration. The data set is classed as functional. Put shortly: as §2
Data set [19] in a line: A dose of 10(umol/kg) was administered orally to rat and Tmax value was determined (mean+/-SD). The data set is classed as ADME, organism-based. Conditions: in vivo, po. In a few lines: as §3
Data set [20] has as its system Rattus norvegicus. In words: Compound was tested for its activity in bET-1 pressor test following intravenous administration; NE = No effect. Format: functional, organism-based.
Data set [21] deals with Rattus norvegicus. In words: Compound was tested for its activity in bET-1 pressor test following oral administration; NE = No effect. Format: functional, organism-based. Put shortly: as §1
The test system of data set [22] is Rattus norvegicus. Described as §4. The data set is classed as functional.

On to `CCCCC1=NC2(CCCC2)C(=O)N1Cc1ccc(-c2ccccc2S(=O)(=O)Nc2onc(C)c2C)cc1`, for which the values for the inhibition constant Ki (on Endothelin-1 receptor; in data set [1]) were 39 nM and 4.7 nM, respectively.

As for `Cc1noc(NS(=O)(=O)c2ccccc2-c2ccc(-c3ncco3)cc2)c1C`, the NE result in the data set with Rattus norvegicus [2] and in the data set on Rattus norvegicus [5] was “inactive” throughout. The ED50 – broadly, the dose at which the effect has come halfway, by size or by number of responders – with Rattus norvegicus [3] worked out at 0.9 µmol/kg; with Rattus norvegicus [4], 10 µmol/kg. Further, the Ki – broadly, a dissociation constant, usually derived from enzyme kinetics or from competition with a known ligand – in data set [1] was greater than 10000 nM.

`CCCc1cc(Cn2c(CC)nc3c(C)cc(C)nc32)ccc1OC(C(=O)NS(=O)(=O)c1ccc(C(C)C)cc1)c1ccc2c(c1)OCO2` (stereo not drawn): 13 nM corresponded to half-maximal inhibition in [6] (IC50).

In the case of `CCCCC1=NC2(CCCC2)C(=O)N1Cc1ccc(-c2ccccc2S(=O)(=O)Nc2onc(C)c2C)c(CN2CCC(C)(C)C2=O)c1` [BMS-248360], the values for the MRT in data set [7] and in [10] were 6.4 h and 5 h, respectively. In [8], the clearance (as a rule, the volume of plasma or blood freed of the substance per unit of time) was 3.8 mL/min/kg. In addition, in data set [9], the Vd came out at 1.4 L/kg. For the same compound, the ED50 in the data set on Rattus norvegicus [11] came out at 1.4 µmol/kg; with Rattus norvegicus [3], 2.1 µmol/kg; in the data set with Rattus norvegicus [4], 26 µmol/kg; with Rattus norvegicus [18], 39 µmol/kg. In addition, the highest level in data set [12] (Cmax) was 3.1 µM. In addition, the values for the half-life in data set [13] and in data set [15] were 180 min and 330 min, respectively. The AUC (as a rule, concentration integrated over time) in [14] was determined as 50 µM·h; in [16], 19 µM·h. Moreover, the bioavailability in data set [17] is 38%. Moreover, in data set [19], the Tmax (commonly the time from dosing to the highest level) is 42 min.

Regarding `CCCCC1=NC2(CCCC2)C(=O)N1Cc1ccc(-c2ccccc2-c2nnn[nH]2)cc1` [IRBESARTAN], the NE entry with Rattus norvegicus [20] was “inactive”. Moreover, the outcome in the data set with Rattus norvegicus [21] was inactive. For the same compound, in data set [1], the affinity, expressed as Ki, was 0.8 nM. The ED50 in the data set with Rattus norvegicus [22] came to 0.3 µmol/kg; with Rattus norvegicus [18] it was 16 µmol/kg.
